Source: ChEMBL document CHEMBL1146238, “Prenylated xanthones from the root bark of Cudrania tricuspidata” (J Nat Prod, 2007)

These compounds were tested against T1, Amine oxidase [flavin-containing] A (Mus musculus, UniProt Q64133) (assay: Inhibition at monoamine oxidase in mouse brain).
T1 sequence (Q64133 whole entry): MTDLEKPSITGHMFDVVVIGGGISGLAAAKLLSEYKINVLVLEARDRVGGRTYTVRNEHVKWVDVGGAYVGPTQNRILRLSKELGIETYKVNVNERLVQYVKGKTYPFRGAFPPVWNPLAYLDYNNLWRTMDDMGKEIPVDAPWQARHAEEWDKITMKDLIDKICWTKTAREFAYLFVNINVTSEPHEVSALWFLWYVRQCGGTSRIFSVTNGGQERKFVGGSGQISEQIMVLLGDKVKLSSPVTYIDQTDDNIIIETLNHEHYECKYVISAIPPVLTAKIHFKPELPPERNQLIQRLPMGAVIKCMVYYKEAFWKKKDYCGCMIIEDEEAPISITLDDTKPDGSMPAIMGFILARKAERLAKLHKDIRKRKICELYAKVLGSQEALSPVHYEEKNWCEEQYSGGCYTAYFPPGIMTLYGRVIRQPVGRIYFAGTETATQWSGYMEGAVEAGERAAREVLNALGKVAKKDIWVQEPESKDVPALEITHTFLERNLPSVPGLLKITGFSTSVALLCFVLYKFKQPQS
Type: tissue-based
Method in brief: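 Enzyme source: mouse brain mitochondrial fraction. Substrate kynuramine, with MAO converting it to 4-hydroxyquinoline. That product is read fluorometrically at excitation 315 nm and emission 380 nm. Compounds go in as DMSO solutions, with DMSO kept below 3%. Iproniazid serves as the positive control. Result reported as IC50.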

Going from `CC(C)=CC1Oc2cc(O)ccc2-c2oc3cc4c(c(O)c3c(=O)c21)C=CC(C)(C)O4` (stereo unspecified) [CUDRAFLAVONE A] to `CC(C)=CCc1c(-c2ccc(O)cc2O)oc2cc3c(c(O)c2c1=O)C=CC(C)(C)O3` [CUDRAFLAVONE B], the IC50 falls from greater than 150 µM to 80 µM.

First: C=CC(C)(C)c1c(O)cc2oc3c(CC=C(C)C)c(O)c(O)cc3c(=O)c2c1O [CUDRAXANTHONE L]
Second: C=CC(C)(C)c1c(O)cc(O)c2c(=O)c3c(CC=C(C)C)c(O)c(O)cc3oc12 [CUDRATRICUSXANTHONE A]
The IC50 of the first is higher: greater than 150 µM for the first, 88.3 µM for the second. The second is the more potent here.

Compared with `CC(C)=CCc1c(O)cc2c(c1O)C(=O)C[C@@H](c1cc3c(cc1O)OC(C)(C)C=C3)O2` [CUDRAFLAVANONE A], `CC(C)=CCc1c(O)c(O)cc2oc3c4c(cc(O)c3c(=O)c12)OC(C)C4(C)C` (stereo unspecified) [CUDRATRICUSXANTHONE J] is higher in IC50: 89.7 µM for the first, greater than 150 µM for the second.

`C=CC(C)(C)c1c(O)cc(O)c2c(=O)c3cc(O)c(O)cc3oc12` [CUDRATRICUSXANTHONE L] and `C=CC(C)(C)c1c(O)cc(O)c2c(=O)c3c(CCC(C)(C)O)c(O)c(O)cc3oc12` [CUDRATRICUSXANTHONE M] cannot be ordered by IC50: greater than 150 µM for the first, greater than 150 µM for the second.

`C=CC(C)(C)c1c(O)cc2oc3c4c(c(O)cc3c(=O)c2c1O)OC(C)(C)C=C4` [ISOCUDRAXANTHONE K] and `C=CC(C)(C)c1c(O)cc(O)c2c(=O)c3c(CC=C(C)C)c(OC)c(O)cc3oc12` [CUDRAXANTHONE C] cannot be ordered by IC50: greater than 150 µM for the first, greater than 150 µM for the second.

`COc1c(CC=C(C)C)c(O)c2c(=O)c3cc(O)c(O)cc3oc2c1CC=C(C)C` [CUDRATRICUSXANTHONE K] gave an IC50 greater than 150 µM.
